Assay results collected from several papers.
Compare with care: the assays were run in different laboratories.
Target: Mitogen-activated protein kinase kinase kinase 3 (MAP3K3, Homo sapiens, UniProt Q99759)
Residues used in one study (Q99759 1-626): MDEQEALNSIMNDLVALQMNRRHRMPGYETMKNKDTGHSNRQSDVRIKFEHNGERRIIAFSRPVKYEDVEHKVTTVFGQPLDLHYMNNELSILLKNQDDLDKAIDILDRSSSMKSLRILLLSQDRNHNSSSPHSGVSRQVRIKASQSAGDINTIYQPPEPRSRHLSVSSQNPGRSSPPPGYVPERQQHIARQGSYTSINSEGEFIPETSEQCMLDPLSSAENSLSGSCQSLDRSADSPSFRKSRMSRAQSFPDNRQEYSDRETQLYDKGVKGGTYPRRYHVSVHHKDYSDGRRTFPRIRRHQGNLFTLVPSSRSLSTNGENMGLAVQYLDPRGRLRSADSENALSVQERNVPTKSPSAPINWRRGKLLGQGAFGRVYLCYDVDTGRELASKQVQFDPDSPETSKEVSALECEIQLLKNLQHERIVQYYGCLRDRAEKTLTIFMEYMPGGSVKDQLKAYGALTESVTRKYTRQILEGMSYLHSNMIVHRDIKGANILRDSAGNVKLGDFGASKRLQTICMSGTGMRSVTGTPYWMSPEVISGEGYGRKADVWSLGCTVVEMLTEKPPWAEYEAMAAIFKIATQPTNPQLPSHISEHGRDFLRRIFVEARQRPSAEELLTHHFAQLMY

O=C1Nc2ccc(Cl)cc2C1=Cc1cc(Cl)c(O)c(Cl)c1
remaining signal (cell-free assay; 0.5 µM): 101%

Cc1ccc(C(=O)Nc2ccc(CN3CCN(C)CC3)c(C(F)(F)F)c2)cc1C#Cc1cnc2cccnn12
remaining activity (enzyme activity; inhibitor; 23.5 nM): 34%

CN(c1ccnc(CNc2nc(Nc3ccc4c(c3)CC(=O)N4)ncc2C(F)(F)F)n1)S(C)(=O)=O
remaining binding (cell-free assay; competition with immobilised ligand; 1 µM): 44%

COc1cc(Cl)c(C(=O)N[C@@H](CN[C@H]2CC[C@@H](N)CC2)Cc2ccc(C#N)cc2)cc1-c1ccc(CN[C@H](C)c2ccc(C)cc2)o1
remaining activity (enzyme activity; inhibitor; 1 µM): 95%

Cn1cc(Cl)c2c(Oc3c(F)cc(Nc4cc(Cl)nc(N)n4)cc3F)ccnc21
remaining binding (cell-free assay; competition with immobilised ligand; 0.1 µM): 90%

Cc1sc(C(=O)NC2COC2)cc1-n1cc(NC(=O)Nc2c(F)cccc2Cl)cn1
remaining activity (enzyme activity; inhibitor; 10 µM): 113%

CN1CC(Oc2cnc(C#N)cc2-c2ccn3nc(NC(=O)C4CC4)cc3c2)C1
inhibition (enzyme activity; inhibitor; 1 µM): 3%

Cc1nc(C2CCN(C(=O)c3ccc(OC(F)(F)F)cc3N)CC2)c2ncc(N3CCN(C)CC3)cc2n1
remaining binding (cell-free assay; competition with immobilised ligand; 1 µM): 92%

COc1cc2c(N3CCN(C(=O)Nc4ccc(OC(C)C)cc4)CC3)ncnc2cc1OCCCN1CCCCC1
remaining signal (cell-free assay; 0.5 µM): 106%

COc1ccc(F)cc1C(=O)NCc1ccc(-c2nn([C@@H](C)C(F)(F)F)c(N)c2C(N)=O)cc1
inhibition (target engagement in cells; inhibitor; chemoproteomics; 10 nM): 4.7%

CN([C@@H]1CCc2c(CC(=O)O)c3cc(S(C)(=O)=O)ccc3n2C1)S(=O)(=O)c1ccc(F)cc1
remaining binding (cell-free assay; competition with immobilised ligand; 1 µM): 85%

N#CCCc1ccc2c(c1)-c1[nH]c3ccc([N+](=O)[O-])cc3c1CC(=O)N2
remaining signal (cell-free assay; 0.5 µM): 83.3%

CS(=O)(=O)c1cc(C2(NC(=O)c3cncc4c3cnn4-c3ccc(F)cc3)CC2)ccn1
remaining binding (cell-free assay; competition with immobilised ligand; 1 µM): 92%

CC(C)(O)[C@H]1CC[C@H](Nc2ccc3ncc(-c4cccc(C(F)(F)F)c4)n3n2)CC1
remaining activity (enzyme activity; inhibitor; 1 µM): 92.2%

CC(C)(C)c1nc2c(s1)c1nc(N)ncc1c1ccc(NS(=O)(=O)c3c(F)cccc3F)c(F)c12
remaining activity (enzyme activity; inhibitor; radiometric; 1 µM): 117%

Cc1ccc(C(=O)NCc2ccsc2)cc1C#Cc1cn(C(C)C)c2ncnc(N)c12
activity vs control (enzyme activity; inhibitor; 1 µM): 70%
